Reference: ChEMBL document CHEMBL1129465, “Polyamine analogue regulation of NMDA MK-801 binding: a structure-activity study” (J Med Chem, 1996)

Columns and labels:
Format in all cases: ADME
[1] = Acid base constant value for N4 atom; settings: read-out: pKa4
Procedure, shortened: (§1)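 Potentiometric titration: the polyamine hydrochloride salt was first converted to the free amine by adding base, then titrated in 0.1 N KCl. Each nitrogen's pKa was estimated by a nonlinear least-squares computer fit of the titration curve. Fractions of the protonated species were then simulated from the measured pKa values.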

[2] = Acid base constant value for N2 atom; settings: read-out: pKa2; procedure, shortened: as §1
[3] = Acid base constant value for N3 atom; settings: read-out: pKa3; procedure, shortened: as §1
[4] = Acid base constant value for N1 atom; settings: read-out: pKa1; procedure, shortened: as §1

| Structure (SMILES) | pKa [1] | pKa [2] | pKa [3] | pKa [4] |
| --- | --- | --- | --- | --- |
| NCCCCNCCCCNCCCCN | 8.72 | 10.4 | 9.57 | 11.2 |
| C(CNC1CCNCC1)CNC1CCNCC1 | 7.14 | 10.7 | 8.88 | 11.2 |
| c1cc(NCCCNc2ccncc2)ccn1 | < 2 | 9.14 | < 2 | 9.55 |
| C(CCNCCC1CCNCC1)CNCCC1CCNCC1 | 9.1 | 10.8 | 10 | 10.9 |
| C(CCNC1CCNCC1)CNC1CCNCC1 | 7.6 | 10.7 | 9.02 | 11.4 |

More lines, now with the values ahead:

| pKa [1] | pKa [2] | pKa [3] | pKa [4] | Structure (SMILES) |
| --- | --- | --- | --- | --- |
| 8.91 | 10.8 | 9.73 | 11.1 | CCNCCCCNCCCCNCCCCNCC [DIETHYLHOMOSPERMINE] |
| 7.51 | 9.8 | 8.35 | 10.6 | NCCCNCCCNCCCN [THERMINE] |
| 7.68 | 9.91 | 8.51 | 10.8 | CCNCCCNCCCNCCCNCC [BIS(ETHYL)NORSPERMINE] |
| 8.25 | 10.8 | 9.42 | 11.2 | CCNCCCNCCCCNCCCNCC [BIS(ETHYL)SPERMINE] |
